# Screens as filed in PubChem.
# MPTP inh – blocks calcium-induced mitochondrial swelling. isolated mouse mitochondria, Ca2+ swelling absorbance, 30 min. inhibition, % at 10 µM. 360,000 tested, 1.4% active;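 active = inhibition of 50% or more, scaled per plate between neutral and stimulator controls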
# aDG glyco up – increases alpha dystroglycan glycosylation | activation, % at 10 µM | Pro5-aDG cells, alpha-DG glycosylation AlphaScreen (IIH6); 0% Pro5, 100% B10-LARGE cell signal | 360,000 tested, 0.22% active | AID 624168;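 active = activation of at least 8% versus controls, or a plate z-score of at least 8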;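 also: Pro5 are CHO cells carrying HIG-tagged alpha-DG that lacks glycosylation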
# GRIN3A LBD mod – NR3A (human) ligand-binding domain modulation | Tm shift relative to glycine control, % at 25 µM | 340,000 tested, 2.5% active | NR3A LBD differential scanning fluorimetry, Tm shift; 0% = protein alone, 100% = glycine-bound protein;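 active = melting temperature shift of at least 10% of the positive control shift, at one fixed dose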
# UPR XBP1 act – activators of adaptive arm of unfolded protein response (XBP1) | activation, % at 20 µM | CHO-XBP1 luciferase reporter, IRE1-XBP1 UPR activation, luminescence; percent of tunicamycin response, DMSO as zero | 330,000 tested, 0.33% active | AID 463104;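 active = versus positive control, 20 µM dose yields 30% or more activation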
#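 Material: CHO-XBP1 cells stably carrying IRE1-XBP1-driven luciferase reporter | Medium: F12 with 10% serum | Compound dosing: 20 µM single concentration, DMSO 1% | Incubation: Overnight seeding at 37 °C, 6 h compound treatment at 37 °C | Detection: Steady-Glo luminescence read | Read-out basis: % activation of reporter signal versus tunicamycin and DMSO controls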
# CHOP inh – blocks CHOP induction under ER stress; CHO-K1 CHOP-promoter luciferase, tunicamycin-induced, 15-18 h; inhibition, % at 10 µM; 220,000 tested, 3.8% active;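 active = compounds that reduced the stress-induced luciferase reporter signal by more than about 70% of percent inhibition, limit read from the data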
# CHOP UPR activ – activators of apoptotic arm of unfolded protein response (CHOP); 330,000 tested, 0.34% active; CHO-CHOP luciferase reporter, UPR activation, luminescence; percent of tunicamycin response over DMSO baseline; activation, % at 10 µM;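 active = at 10 µM dose, activation of 40% or more, normalized to positive control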
#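 Test system: CHO CHOP reporter cells. Input: 500 CHO-CHOP cells per well. Medium: F12 with 10% FBS. Technique: luciferase luminescence. Measure: percent activation relative to tunicamycin control. Dosing: 10 µM compound, 0.5% DMSO. Timing: 16-18 h cell attachment, then 6 h compound exposure, 37 °C.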
# Rh123 counter – Rhodamine 123 counter-screen of mitochondrial pore hits. 5,000 tested, 78% active. inhibition, % at 10 µM. isolated mitochondria, membrane potential, Rhodamine 123 fluorescence. shares compounds with MPTP inh. AID 624504; in the data active = inhibition above about 22%
# MPTP abs DR – MPTP inhibition, dose response swelling confirmation; AID 651561; shares compounds with MPTP inh; isolated mitochondria swelling, absorbance; 780 tested, 58% active; IC50, µM; in the data active = IC50 below about 20 µM
# MPTP cs DR – counter-screen for mitochondrial permeability transition pore inhibitors, dose response | isolated mitochondria counterscreen, fluorescence read-out | 780 tested, 49% active | IC50, µM | shares compounds with MPTP inh | AID 651564; in the data active = IC50 below about 80 µM
# Numbers stand for hits; . = inactive; / = no result given. This is a sample that favours compounds with a hit; in the whole collection about 5.6% have one here.
SMILES,MPTP inh,aDG glyco up,GRIN3A LBD mod,UPR XBP1 act,CHOP inh,CHOP UPR activ,Rh123 counter,others
CCCCc1ccc(NC(=S)NCc2cccs2)cc1,84,.,11,.,85,.,80,
CCC(=O)c1ccc(OCc2ccc(C(=O)c3ccccc3)cc2)cc1,101,.,.,.,.,.,104,
CCCOc1ccc(CSc2nc3ccccc3[nH]2)cc1,97.9,4.4,.,.,75.9,.,92.1,
CC(C)C1C(=O)N(Cc2cn(CCC3OCCCO3)nn2)CCS(=O)(=O)N1Cc1ccc(-c2ccc(Cl)nc2)cc1 (stereo unspecified),.,.,/,/,/,/,/,
OC12CC3C[C@H](C1)C(N1CCOCC1)[C@@H](C3)C2 (stereo partly specified),.,.,.,.,/,.,/,
O=C(NCc1ccccc1)C(c1ccc(O)cc1)N(C(=O)c1cnccn1)c1ccccc1 (stereo unspecified),.,.,.,.,/,.,/,
Cc1onc(-c2c(F)cccc2Cl)c1C(=O)OCN1C(=O)c2ccccc2C1=O,.,.,.,.,.,.,/,
Cc1nn(C(C)C(=O)NNC(=S)Nc2ccc(Cl)cc2)c(C)c1[N+](=O)[O-] (stereo unspecified),51,.,.,.,.,.,60,
CCCCNC(=S)Nc1ccc(Oc2ccccc2)cc1,76,.,.,.,.,.,91,
Cc1ccc(COC(=O)c2nn(C)c(=O)c3ccccc23)cc1,55,.,.,.,.,.,34,
Cc1ccc(-c2noc(CCC(=O)Nc3ccc4c(c3)OCO4)n2)cc1,52,.,.,.,.,.,26,
CSc1nc2n(n1)C(c1cccc(F)c1)C(C(=O)Nc1ccc(C)cc1C)=C(C)N2 (stereo unspecified),.,.,.,.,.,.,/,
O=C(/C=C/c1ccco1)Oc1cc(Br)cc(/C=N/NC(=O)c2ccccc2O)c1,66,.,11,/,.,/,63,
Cc1ccccc1NC(=S)Nc1ccc(Br)cc1,79.8,.,.,.,.,.,82.5,
O=C(c1ccc(S(=O)(=O)N2CCCC2)cc1)N1CCCCC1,.,.,.,.,/,.,/,
CCN(CC)CCn1c(=N)n(CC(O)COc2cccc(C)c2)c2ccccc21 (stereo unspecified),71,.,.,.,.,.,.,MPTP abs DR=4.5;MPTP cs DR=66
C[C@H](O)[C@@H]1CN2CCc3c([nH]c4ccccc34)[C@@H]2C[C@@H]1N(C)C(=O)Nc1ccc(Br)cc1,83,.,/,/,/,/,104,
O=S(=O)(NCc1ccccc1)c1ccc(-c2cnc(C3CC3)o2)cc1,.,.,.,.,/,.,/,
CC(=O)c1c(C)[nH]c(C(=O)Nc2nc(-c3ccc(Cl)cc3)cs2)c1C,94.1,.,.,.,.,.,58.0,
CCN1C(=O)/C(=C2\SC(=S)N(NC(=O)c3ccccc3O)C2=O)c2ccccc21,87,.,14,.,.,.,32,
O=C(Nc1cccc(F)c1)c1cc(S(=O)(=O)NCCC2=CCCCC2)ccc1F,62.6,.,22.4,.,.,.,77.6,
O=C(Nc1ccc(Cl)cc1F)C1CCCN(C2=NS(=O)(=O)c3ccccc32)C1 (stereo unspecified),.,.,.,.,/,.,/,
CC(=O)N1CCc2cc(S(=O)(=O)NCCC3=CCCCC3)ccc21,61.1,.,.,.,/,.,81.7,
CN(C)S(=O)(=O)NCCNC(=O)c1cc(OCC(F)(F)F)ccc1OCC(F)(F)F,.,.,.,.,.,.,/,
Cc1ccc(S(=O)(=O)N/N=C2/CC(c3ccccc3)Oc3ccccc32)cc1[N+](=O)[O-] (stereo unspecified),78,.,25,.,.,.,76,
SMILES,MPTP inh,aDG glyco up,GRIN3A LBD mod,UPR XBP1 act,CHOP inh,CHOP UPR activ,Rh123 counter,others
Cc1cc(=O)oc2cc(OC(=O)c3ccco3)ccc12,.,.,.,/,.,/,/,
O=C1NC[C@@H](CCCCN2C[C@H](Cc3ccc(O)cc3)N(CCc3ccc(O)cc3)C(=O)C2=O)N(CC2CCCCC2)C1=O,.,.,/,/,/,/,/,
CCCCCCCCCCCCC/C=C/[C@@H](O)[C@@H](N)CO,98,.,.,.,/,.,.,
CC1Cc2cc(/C(O)=C3/C(=O)C(=O)N(CCCn4ccnc4)C3c3ccc(Br)cc3)ccc2O1 (stereo unspecified),.,.,.,.,/,.,/,
Cc1ccc(NC(=S)NCCc2ccccc2)c(C)c1,.,.,.,.,.,.,/,
CCOc1ccc(CN(C)c2ccc(S(=O)(=O)N3CCN(C)CC3)cc2[N+](=O)[O-])cc1OC,55,.,.,.,/,.,93,
COc1cc(/C(O)=C(\C#N)c2nc3ccccc3[nH]2)cc(OC)c1OC,.,.,.,.,/,.,/,
O=C(NCCCCCCNC(=O)c1ccc(Br)s1)c1ccc(Br)s1,54,.,.,.,.,.,36,
O=C(OCCCc1cc2ccccc2c(=O)o1)c1ccc2c(c1)OCO2,.,.,.,.,/,.,/,
CC(=O)N1N=C(c2ccc3ccccc3c2)OC1(C)C,.,.,.,.,.,.,/,
O=S(=O)(c1ccc(Cl)c(NC(=S)N/N=C/c2c(F)cccc2F)c1)N1CCOCC1,57.0,.,.,.,.,.,46.5,
O=C(Nc1nc(-c2ccccc2)cs1)c1ccccc1NS(=O)(=O)c1ccc(F)cc1,93.1,.,31.6,.,.,.,34.7,
CC1CCC2(CC1)NC(=O)N(CC(=O)N1CCN(c3ccccc3)CC1)C2=O (stereo unspecified),.,.,.,.,/,.,/,
CCCc1cc(C(=O)Nc2cc(Cl)ccc2O)no1,.,.,.,.,/,.,/,
O=S(=O)(c1ccc(NC(=S)NC23CC4CC(CC(C4)C2)C3)cc1)N1CCCCC1,89.8,.,/,/,/,/,60.7,
CC1CCN(S(=O)(=O)c2ccc(Oc3ccc([N+](=O)[O-])cc3)cc2)CC1,67,.,.,.,.,.,71,
O=C(N/N=C/C1C(c2ccccc2)C1(Cl)Cl)c1cccc(Cl)c1 (stereo unspecified),75,.,.,.,.,.,80,
CSc1nc2ccc(NS(=O)(=O)c3ccc(Cl)s3)cc2s1,87,.,.,.,.,.,77,
CCc1nnc(N/N=C/c2ccc(N3CCC(C)CC3)c([N+](=O)[O-])c2)n1N,.,.,.,.,.,.,/,
O=C(/C(=N\Nc1ccc(Br)cc1)Sc1nnnn1-c1ccccc1)c1ccccc1,90,.,20,.,.,.,74,
Cc1ccc(C(NC(=O)C2CCCCC2)c2c(O)ccc3ccccc23)cc1 (stereo unspecified),99,.,.,.,.,.,80,
